# In ChEMBL document CHEMBL5058577, “EUbOPEN Chemogenomics Library 2 (Multiplex)” (2022):
# System: HEK-293T
# Test: Multiplex assay against HEK293T
# Assay type: toxicity, cell-based
# Conditions: human
# Outline: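 Cells stained live at seeding with Hoechst33342, BioTracker Green Microtubule Cytoskeleton Dye, MitoTracker Red and Annexin V Alexa Fluor 680 were imaged on a CQ1 microscope at 37°C and 5% CO2 after compound addition. Their classification by CellPathfinder machine-learning gating ran from Hoechst high-intensity objects versus normal cells, to healthy, pyknosed or fragmented nuclei among normal cells, to mitotic or apoptotic among pyknosed cells. Tubulin, mitochondrial-mass and membrane-permeability phenotypes are per cents of healthy-nucleus cells.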
# [1] = 12 h, 1 µM, compound concentration 1 uM, replicate 1
# [2] = 12 h, 1 µM, compound concentration 1 uM, replicate 2
# [3] = 12 h, 10 µM, compound concentration 10 uM, replicate 1
# [4] = 12 h, 10 µM, compound concentration 10 uM, replicate 2
# [5] = 24 h, 1 µM, compound concentration 1 uM, replicate 1
# [6] = 24 h, 1 µM, compound concentration 1 uM, replicate 2
# [7] = 24 h, 10 µM, compound concentration 10 uM, replicate 1
# [8] = 24 h, 10 µM, compound concentration 10 uM, replicate 2
# [9] = 48 h, 1 µM, compound concentration 1 uM, replicate 1
# [10] = 48 h, 1 µM, compound concentration 1 uM, replicate 2
# [11] = 48 h, 10 µM, compound concentration 10 uM, replicate 1
# [12] = 48 h, 10 µM, compound concentration 10 uM, replicate 2
smiles,measurement,setting,value
CC(C)(C)c1ccc(CSc2cnn(C(C)(C)C)c(=O)c2Cl)cc1 [PYRIDABEN],Population Apoptotic (%),[1],51%
same,Population Fragmented Nuclei (%),[1],7%
same,Population Healthy Nuclei (%),[1],78%
same,Population Hoechst High Intensity Objects (%),[1],12%
same,Population Membrane Permeable-Phenotype (%),[1],0%
same,Population Mitochondria Different-Phenotype (%),[1],51%
same,Population Mitotic Cells (%),[1],48%
same,Population Normal (%),[1],87%
same,Population Pyknosed Nuclei (%),[1],14%
same,Population Tubulin-Different-Phenotype (%),[1],34%
same,Total Cell Count,[1],299
same,Population Apoptotic (%),[2],28%
same,Population Fragmented Nuclei (%),[2],6%
same,Population Healthy Nuclei (%),[2],83%
same,Population Hoechst High Intensity Objects (%),[2],8%
same,Population Mitochondria Different-Phenotype (%),[2],63%
same,Population Mitotic Cells (%),[2],71%
same,Population Normal (%),[2],91%
same,Population Pyknosed Nuclei (%),[2],10%
same,Population Tubulin-Different-Phenotype (%),[2],30%
same,Total Cell Count,[2],306
same,Population Apoptotic (%),[3],56%
same,Population Fragmented Nuclei (%),[3],6%
same,Population Healthy Nuclei (%),[3],77%
same,Population Hoechst High Intensity Objects (%),[3],11%
same,Population Membrane Permeable-Phenotype (%),[3],0%
same,Population Mitochondria Different-Phenotype (%),[3],75%
same,Population Mitotic Cells (%),[3],44%
same,Population Normal (%),[3],88%
same,Population Pyknosed Nuclei (%),[3],15%
same,Population Tubulin-Different-Phenotype (%),[3],55%
same,Total Cell Count,[3],359
same,Population Apoptotic (%),[4],62%
same,Population Fragmented Nuclei (%),[4],8%
same,Population Healthy Nuclei (%),[4],74%
same,Population Hoechst High Intensity Objects (%),[4],17%
same,Population Mitochondria Different-Phenotype (%),[4],81%
same,Population Mitotic Cells (%),[4],37%
same,Population Normal (%),[4],82%
same,Population Pyknosed Nuclei (%),[4],16%
same,Population Tubulin-Different-Phenotype (%),[4],38%
same,Total Cell Count,[4],236
same,Population Apoptotic (%),[5],33%
same,Population Fragmented Nuclei (%),[5],7%
same,Population Healthy Nuclei (%),[5],80%
same,Population Hoechst High Intensity Objects (%),[5],9%
same,Population Membrane Permeable-Phenotype (%),[5],0%
same,Population Mitochondria Different-Phenotype (%),[5],37%
same,Population Mitotic Cells (%),[5],66%
same,Population Normal (%),[5],90%
same,Population Pyknosed Nuclei (%),[5],11%
same,Population Tubulin-Different-Phenotype (%),[5],27%
same,Total Cell Count,[5],373
same,Population Apoptotic (%),[6],35%
same,Population Healthy Nuclei (%),[6],83%
same,Population Hoechst High Intensity Objects (%),[6],8%
same,Population Mitochondria Different-Phenotype (%),[6],43%
same,Population Mitotic Cells (%),[6],64%
same,Population Normal (%),[6],91%
same,Population Pyknosed Nuclei (%),[6],8%
same,Population Tubulin-Different-Phenotype (%),[6],22%
same,Total Cell Count,[6],370
same,Population Apoptotic (%),[7],44%
same,Population Fragmented Nuclei (%),[7],7%
same,Population Healthy Nuclei (%),[7],79%
same,Population Hoechst High Intensity Objects (%),[7],10%
same,Population Membrane Permeable-Phenotype (%),[7],0%
same,Population Mitochondria Different-Phenotype (%),[7],68%
same,Population Mitotic Cells (%),[7],55%
same,Population Normal (%),[7],89%
same,Population Pyknosed Nuclei (%),[7],12%
same,Population Tubulin-Different-Phenotype (%),[7],52%
same,Total Cell Count,[7],386
same,Population Apoptotic (%),[8],46%
same,Population Fragmented Nuclei (%),[8],8%
same,Population Healthy Nuclei (%),[8],70%
same,Population Hoechst High Intensity Objects (%),[8],23%
same,Population Mitochondria Different-Phenotype (%),[8],65%
same,Population Mitotic Cells (%),[8],53%
same,Population Normal (%),[8],76%
same,Population Pyknosed Nuclei (%),[8],21%
same,Population Tubulin-Different-Phenotype (%),[8],25%
same,Total Cell Count,[8],252
same,Population Apoptotic (%),[9],19%
same,Population Fragmented Nuclei (%),[9],11%
same,Population Healthy Nuclei (%),[9],80%
same,Population Hoechst High Intensity Objects (%),[9],5%
same,Population Membrane Permeable-Phenotype (%),[9],0%
same,Population Mitochondria Different-Phenotype (%),[9],25%
same,Population Mitotic Cells (%),[9],80%
same,Population Normal (%),[9],94%
same,Population Pyknosed Nuclei (%),[9],7%
same,Population Tubulin-Different-Phenotype (%),[9],14%
same,Total Cell Count,[9],585
same,Population Apoptotic (%),[10],30%
same,Population Fragmented Nuclei (%),[10],9%
same,Population Healthy Nuclei (%),[10],84%
same,Population Hoechst High Intensity Objects (%),[10],4%
same,Population Mitochondria Different-Phenotype (%),[10],21%
same,Population Mitotic Cells (%),[10],69%
same,Population Normal (%),[10],95%
same,Population Pyknosed Nuclei (%),[10],6%
same,Population Tubulin-Different-Phenotype (%),[10],13%
same,Total Cell Count,[10],522
same,Population Apoptotic (%),[11],48%
same,Population Fragmented Nuclei (%),[11],8%
same,Population Healthy Nuclei (%),[11],79%
same,Population Hoechst High Intensity Objects (%),[11],11%
same,Population Membrane Permeable-Phenotype (%),[11],0%
same,Population Mitochondria Different-Phenotype (%),[11],59%
same,Population Mitotic Cells (%),[11],51%
same,Population Normal (%),[11],88%
same,Population Pyknosed Nuclei (%),[11],12%
same,Population Tubulin-Different-Phenotype (%),[11],43%
same,Total Cell Count,[11],424
same,Population Apoptotic (%),[12],64%
same,Population Fragmented Nuclei (%),[12],13%
same,Population Healthy Nuclei (%),[12],71%
same,Population Hoechst High Intensity Objects (%),[12],14%
same,Population Mitochondria Different-Phenotype (%),[12],48%
same,Population Mitotic Cells (%),[12],35%
same,Population Normal (%),[12],85%
same,Population Pyknosed Nuclei (%),[12],14%
same,Population Tubulin-Different-Phenotype (%),[12],28%
same,Total Cell Count,[12],290
Cc1c(Cc2ccc3ccccc3n2)c2cc(F)ccc2n1CC(=O)O [TIMAPIPRANT],Population Apoptotic (%),[1],42%
same,Population Fragmented Nuclei (%),[1],7%
same,Population Healthy Nuclei (%),[1],80%
same,Population Hoechst High Intensity Objects (%),[1],10%
same,Population Membrane Permeable-Phenotype (%),[1],0%
same,Population Mitochondria Different-Phenotype (%),[1],36%
same,Population Mitotic Cells (%),[1],57%
same,Population Normal (%),[1],89%
same,Population Pyknosed Nuclei (%),[1],11%
same,Population Tubulin-Different-Phenotype (%),[1],20%
same,Total Cell Count,[1],394
same,Population Fragmented Nuclei (%),[2],6%
same,Population Hoechst High Intensity Objects (%),[2],7%
same,Population Mitochondria Different-Phenotype (%),[2],55%
same,Population Normal (%),[2],92%
same,Population Pyknosed Nuclei (%),[2],12%
same,Population Tubulin-Different-Phenotype (%),[2],16%
same,Total Cell Count,[2],280
same,Population Apoptotic (%),[3],32%
same,Population Fragmented Nuclei (%),[3],7%
same,Population Healthy Nuclei (%),[3],78%
same,Population Hoechst High Intensity Objects (%),[3],6%
same,Population Membrane Permeable-Phenotype (%),[3],0%
same,Population Mitochondria Different-Phenotype (%),[3],55%
same,Population Mitotic Cells (%),[3],67%
same,Population Normal (%),[3],93%
same,Population Pyknosed Nuclei (%),[3],14%
same,Population Tubulin-Different-Phenotype (%),[3],38%
same,Total Cell Count,[3],434
same,Population Apoptotic (%),[4],33%
same,Population Fragmented Nuclei (%),[4],6%
same,Population Hoechst High Intensity Objects (%),[4],5%
same,Population Mitochondria Different-Phenotype (%),[4],63%
same,Population Mitotic Cells (%),[4],66%
same,Population Normal (%),[4],94%
same,Population Pyknosed Nuclei (%),[4],15%
same,Population Tubulin-Different-Phenotype (%),[4],28%
same,Total Cell Count,[4],354
same,Population Apoptotic (%),[5],31%
same,Population Fragmented Nuclei (%),[5],10%
same,Population Healthy Nuclei (%),[5],81%
same,Population Hoechst High Intensity Objects (%),[5],4%
same,Population Membrane Permeable-Phenotype (%),[5],1%
same,Population Mitochondria Different-Phenotype (%),[5],20%
same,Population Mitotic Cells (%),[5],68%
same,Population Normal (%),[5],95%
same,Population Pyknosed Nuclei (%),[5],8%
same,Population Tubulin-Different-Phenotype (%),[5],15%
same,Total Cell Count,[5],516
same,Population Apoptotic (%),[6],53%
same,Population Fragmented Nuclei (%),[6],7%
same,Population Healthy Nuclei (%),[6],83%
same,Population Hoechst High Intensity Objects (%),[6],5%
same,Population Membrane Permeable-Phenotype (%),[6],0%
same,Population Mitochondria Different-Phenotype (%),[6],38%
same,Population Mitotic Cells (%),[6],46%
same,Population Normal (%),[6],94%
same,Total Cell Count,[6],381
same,Population Apoptotic (%),[7],32%
same,Population Fragmented Nuclei (%),[7],7%
same,Population Healthy Nuclei (%),[7],78%
same,Population Hoechst High Intensity Objects (%),[7],4%
same,Population Membrane Permeable-Phenotype (%),[7],0%
same,Population Mitochondria Different-Phenotype (%),[7],31%
same,Population Mitotic Cells (%),[7],67%
same,Population Normal (%),[7],95%
same,Population Pyknosed Nuclei (%),[7],13%
same,Population Tubulin-Different-Phenotype (%),[7],28%
same,Total Cell Count,[7],560
same,Population Apoptotic (%),[8],37%
same,Population Fragmented Nuclei (%),[8],12%
same,Population Healthy Nuclei (%),[8],77%
same,Population Hoechst High Intensity Objects (%),[8],5%
same,Population Mitochondria Different-Phenotype (%),[8],44%
same,Population Mitotic Cells (%),[8],62%
same,Population Normal (%),[8],94%
same,Population Pyknosed Nuclei (%),[8],10%
same,Population Tubulin-Different-Phenotype (%),[8],20%
same,Total Cell Count,[8],475
same,Population Apoptotic (%),[9],26%
same,Population Fragmented Nuclei (%),[9],13%
same,Population Healthy Nuclei (%),[9],78%
same,Population Hoechst High Intensity Objects (%),[9],2%
same,Population Membrane Permeable-Phenotype (%),[9],1%
same,Population Mitochondria Different-Phenotype (%),[9],9%
same,Population Mitotic Cells (%),[9],73%
same,Population Normal (%),[9],97%
same,Population Pyknosed Nuclei (%),[9],8%
same,Population Tubulin-Different-Phenotype (%),[9],6%
same,Total Cell Count,[9],799
same,Population Apoptotic (%),[10],17%
same,Population Fragmented Nuclei (%),[10],15%
same,Population Healthy Nuclei (%),[10],76%
same,Population Hoechst High Intensity Objects (%),[10],3%
same,Population Membrane Permeable-Phenotype (%),[10],0%
same,Population Mitochondria Different-Phenotype (%),[10],25%
same,Population Mitotic Cells (%),[10],82%
same,Population Normal (%),[10],96%
same,Population Tubulin-Different-Phenotype (%),[10],12%
same,Total Cell Count,[10],566
same,Population Apoptotic (%),[11],33%
same,Population Fragmented Nuclei (%),[11],10%
same,Population Healthy Nuclei (%),[11],79%
same,Population Hoechst High Intensity Objects (%),[11],4%
same,Population Membrane Permeable-Phenotype (%),[11],1%
same,Population Mitochondria Different-Phenotype (%),[11],24%
same,Population Mitotic Cells (%),[11],66%
same,Population Normal (%),[11],95%
same,Population Pyknosed Nuclei (%),[11],9%
same,Population Tubulin-Different-Phenotype (%),[11],17%
same,Total Cell Count,[11],752
same,Population Apoptotic (%),[12],36%
same,Population Fragmented Nuclei (%),[12],14%
same,Population Healthy Nuclei (%),[12],78%
same,Population Membrane Permeable-Phenotype (%),[12],0%
same,Population Mitochondria Different-Phenotype (%),[12],33%
same,Population Mitotic Cells (%),[12],63%
same,Population Pyknosed Nuclei (%),[12],6%
same,Population Tubulin-Different-Phenotype (%),[12],16%
same,Total Cell Count,[12],630
